# ChEMBL document CHEMBL4229494, “Novel tertiary sulfonamides as potent anti-cancer agents” (Bioorg Med Chem, 2018)
# pEC50, pIC50: −log10 of the molar value.
# Experiments:
# MDA-MB-231 [1] = assay: Antitumor activity against human MDA-MB-231 cells xenografted in athymic nude mouse assessed as average tumor volume at 20 mg/kg, ip qd administered every consecutive day in presence of doxorubicin at 5 mg/kg/week measured on day 35 relative to control; format: functional
# MCF7 [2] = assay: Induction of apoptosis in human MCF7 cells after 24 hrs by caspase-Glo 3/7 reagent based luminescence assay; format: functional, cell-based; conditions: MCF7, 24 h
# Summary of the method: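 MCF-7 cells were plated at 25,000/well (DMEM, 10% FBS) and grown 24 h, then treated at 1.6 nM–5 µM or with DMSO for 24 h. Caspase 3/7 activity was read by Caspase-Glo 3/7 luminescence. Triplicate signals relative to DMSO were analysed by nonlinear regression.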
# [3] = Metabolic stability in human liver microsomes measured at > 60 mins in presence of NADPH by HPLC analysis; format: ADME, microsome; conditions: 1 h
# [4] = Inhibition of Wnt3A-induced Wnt transcription (unknown origin) expressed in HEK293 cells coexpressing TK-driven Rluc after 20 to 22 hrs by super-top flash reporter gene assay; format: cell-based; conditions: Homo sapiens
# Summary of the method: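 HEK-293 cells (DMEM, 10% FBS) were co-transfected with Super(8x)TOPflash, a Wnt3A expression vector and TK-driven Renilla luciferase. After 8 h at 37 °C, 5% CO2, cells were seeded at 25,000/well and treated at 1.6, 8, 40, 200, 1000 or 5000 nM, or with DMSO, for 20-22 h in triplicate. Firefly/Renilla luminescence was taken relative to DMSO, and IC50 was found by nonlinear regression.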
# MDA-MB-231 [5] = assay: Antiproliferative activity against human MDA-MB-231 cells after 24 hrs by SYBR green dye based fluorescence assay; format: functional, cell-based; conditions: MDA-MB-231, 24 h
# Summary of the method: (§1)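 Cells were plated at 500/well in DMEM/10% FBS and allowed to attach for 24 h at 37 °C, 5% CO2. They were then exposed to 1.6 nM–5 µM or DMSO. One plate was harvested every 24 h over 7 days and frozen at -20 °C. DNA was quantified by SYBR Green fluorescence (Ex495/Em535). Triplicate values relative to DMSO went to nonlinear regression for IC50.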
# MCF7 [6] = assay: Antiproliferative activity against human MCF7 cells after 24 hrs by SYBR green dye based fluorescence assay; format: functional, cell-based; conditions: MCF7, 24 h; summary of the method: as §1
# [7] = Solubility of the compound; format: physicochemical
# [8] = Lipophilicity, log D of the compound at pH 3; format: physicochemical; conditions: buffer
# [9] = Lipophilicity, log D of the compound at pH 7; format: physicochemical; conditions: buffer
# MCF7 [10] = assay: Potentiation of doxorubicin-induced antiproliferative activity against human MCF7 cells at 8 nM after 72 hrs by SYBR green dye based fluorescence assay relative to control; format: functional
# Summary of the method: (§2)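 Cells were plated at 2,000/well (DMEM, 10% FBS) and incubated 24 h at 37 °C, 5% CO2. Test compound at 1.6 nM–2 µM was given with or without doxorubicin (MCF-7: 1.6 nM–2 µM; MDA-MB-231: 4 nM–5 µM), or DMSO, for 72 h. DNA was measured by SYBR Green fluorescence (Ex495/Em535). Triplicate values relative to DMSO were used for IC50 and Chou-Talalay combination index analysis.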
# MDA-MB-231 [11] = assay: Potentiation of doxorubicin-induced antiproliferative activity against human MDA-MB-231 cells at 8 nM after 72 hrs by SYBR green dye based fluorescence assay relative to control; format: functional; summary of the method: as §2
# MCF7 [12] = assay: Synergistic antiproliferative activity against human MCF7 cells assessed as combination index at 8 nM after 72 hrs in presence of doxorubicin by SYBR green dye based fluorescence assay; format: functional; summary of the method: as §2
# MDA-MB-231 [13] = assay: Synergistic antiproliferative activity against human MDA-MB-231 cells assessed as combination index at 8 nM after 72 hrs in presence of doxorubicin by SYBR green dye based fluorescence assay; format: functional; summary of the method: as §2
# MCF7 [14] = assay: Synergistic antiproliferative activity against human MCF7 cells assessed as combination index at ED75 after 72 hrs in presence of doxorubicin by SYBR green dye based fluorescence assay; format: functional; summary of the method: as §2
# MDA-MB-231 [15] = assay: Synergistic antiproliferative activity against human MDA-MB-231 cells assessed as combination index at ED75 after 72 hrs in presence of doxorubicin by SYBR green dye based fluorescence assay; format: functional; summary of the method: as §2
# MCF7 [16] = assay: Synergistic antiproliferative activity against human MCF7 cells assessed as combination index at ED90 after 72 hrs in presence of doxorubicin by SYBR green dye based fluorescence assay; format: functional; summary of the method: as §2
# MDA-MB-231 [17] = assay: Synergistic antiproliferative activity against human MDA-MB-231 cells assessed as combination index at ED90 after 72 hrs in presence of doxorubicin by SYBR green dye based fluorescence assay; format: functional; summary of the method: as §2
# [18] = target: Voltage-gated inwardly rectifying potassium channel KCNH2 (Homo sapiens, UniProt Q12809); assay: Inhibition of human ERG up to 50 uM
# Sequence of Voltage-gated inwardly rectifying potassium channel KCNH2 (Q12809 whole entry): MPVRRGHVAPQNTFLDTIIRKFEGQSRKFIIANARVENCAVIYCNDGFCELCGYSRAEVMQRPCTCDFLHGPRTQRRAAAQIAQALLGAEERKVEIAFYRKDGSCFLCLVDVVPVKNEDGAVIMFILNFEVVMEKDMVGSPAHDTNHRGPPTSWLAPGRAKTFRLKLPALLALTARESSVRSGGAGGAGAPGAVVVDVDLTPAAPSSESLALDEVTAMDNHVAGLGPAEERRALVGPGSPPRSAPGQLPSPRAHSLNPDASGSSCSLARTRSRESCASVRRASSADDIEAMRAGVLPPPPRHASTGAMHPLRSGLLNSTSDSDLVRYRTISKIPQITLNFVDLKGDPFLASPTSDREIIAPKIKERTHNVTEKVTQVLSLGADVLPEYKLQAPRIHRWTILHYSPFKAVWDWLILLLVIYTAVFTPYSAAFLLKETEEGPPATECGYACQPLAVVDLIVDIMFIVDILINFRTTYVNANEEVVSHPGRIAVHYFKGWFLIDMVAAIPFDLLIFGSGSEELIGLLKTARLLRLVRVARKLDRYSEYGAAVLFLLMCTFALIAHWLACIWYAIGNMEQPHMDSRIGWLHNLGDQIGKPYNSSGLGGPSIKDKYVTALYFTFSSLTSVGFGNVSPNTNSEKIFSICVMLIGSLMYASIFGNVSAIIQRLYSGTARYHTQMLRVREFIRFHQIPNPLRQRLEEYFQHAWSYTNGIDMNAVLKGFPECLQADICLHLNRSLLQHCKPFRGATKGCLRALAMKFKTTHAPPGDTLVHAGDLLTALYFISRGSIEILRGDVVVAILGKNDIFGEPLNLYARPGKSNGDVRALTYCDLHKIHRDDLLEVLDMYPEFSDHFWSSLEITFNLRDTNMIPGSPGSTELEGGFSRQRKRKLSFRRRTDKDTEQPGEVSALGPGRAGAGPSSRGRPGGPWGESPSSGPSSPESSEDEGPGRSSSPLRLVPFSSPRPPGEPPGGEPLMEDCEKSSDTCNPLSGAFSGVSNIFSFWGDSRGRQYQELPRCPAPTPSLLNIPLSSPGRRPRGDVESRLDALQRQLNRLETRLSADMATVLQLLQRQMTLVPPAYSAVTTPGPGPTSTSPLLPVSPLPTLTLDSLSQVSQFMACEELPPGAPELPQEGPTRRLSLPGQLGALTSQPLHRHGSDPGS
# [19] = Metabolic stability in rat liver microsomes measured at > 60 mins in presence of NADPH by HPLC analysis; format: ADME, microsome; conditions: 1 h
# [20] = Inhibition of human CYP450 at 50 uM; format: ADME
# [21] = Oral bioavailability in rat; format: ADME, organism-based; conditions: in vivo
# MDA-MB-231 [22] = assay: Antitumor activity against human MDA-MB-231 cells xenografted in athymic nude mouse assessed as decrease in tumor volume at 20 mg/kg, ip qd administered for 16 consecutive days relative to control; format: functional; design: scale not given: the % may be the effect or the level left
# MDA-MB-231 [23] = assay: Antitumor activity against human MDA-MB-231 cells xenografted in athymic nude mouse assessed as decrease in tumor volume at 20 mg/kg, ip qd administered for 16 consecutive days in presence of doxorubicin at 5 mg/kg/week relative to control; format: functional; design: scale not given: the % may be the effect or the level left
# MDA-MB-231 [24] = assay: Antitumor activity against human MDA-MB-231 cells xenografted in athymic nude mouse assessed as average tumor volume at 20 mg/kg, ip qd administered every consecutive day in presence of doxorubicin at 5 mg/kg/week measured on day 51 (reference value: 653 +/- 192 mm3); format: functional
# [25] = Drug uptake in serum of athymic nude mouse xenografted with human MDA-MB-231 cells at 20 mg/kg, ip qd administered for 16 consecutive days by HPLC/MS analysis; format: ADME, organism-based; conditions: read-out: Drug uptake
# Summary of the method: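 In the MDA-MB-231 xenografted nu/nu mice given 20 mg/kg/day i.p. for 16 days, serum drug concentration was measured by HPLC at the end of the study and confirmed by LCMS.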
# Mus musculus [26] = assay: Upregulation of p53 protein expression level in tumors of athymic nude mouse xenografted with human MDA-MB-231 cells at 20 mg/kg, ip qd administered every consecutive day in presence of doxorubicin at 5 mg/kg/week measured on day 51 by Western blot analysis relative to control; format: functional
# Summary of the method: (§3)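 MDA-MB-231 xenograft tumors were excised from nu/nu mice at study termination (day 51), after 16 days of i.p. treatment started on day 35. p53, phospho-Ser15-p53 and PARP cleavage were quantified by Western blot and compared with vehicle-treated animals.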
# Mus musculus [27] = assay: Upregulation of phospho Ser15-53 protein expression level in tumors of athymic nude mouse xenografted with human MDA-MB-231 cells at 20 mg/kg, ip qd administered every consecutive day in presence of doxorubicin at 5 mg/kg/week measured on day 51 by Western blot analysis relative to control; format: functional; summary of the method: as §3
# Mus musculus [28] = assay: Upregulation of PARP cleavage expression level in tumors of athymic nude mouse xenografted with human MDA-MB-231 cells at 20 mg/kg, ip qd administered every consecutive day in presence of doxorubicin at 5 mg/kg/week measured on day 51 by Western blot analysis relative to control; format: functional; summary of the method: as §3
# MDA-MB-231 [29] = assay: Synergistic antitumor activity against human MDA-MB-231 cells xenografted in athymic nude mouse assessed as reduction in tumor weight at 20 mg/kg, ip qd administered every consecutive day in presence of doxorubicin at 5 mg/kg/week measured on day 51; format: functional; design: scale not given: the % may be the effect or the level left
smiles,measurement,setting,value
CN1CCN(S(=O)(=O)c2ccc(N3CCCC3=O)cc2)c2ccccc21,Activity,MDA-MB-231 [1],154 mm3
same,pEC50,MCF7 [2],7.89
same,Stability,[3],Stable
same,pIC50,[4],7.96
same,pIC50,MDA-MB-231 [5],7.89
same,pIC50,MCF7 [6],8.00
same,solubility,[7],28.2 µM
same,logD,[8],1.9
same,logD,[9],1.9
same,fold change (FC),MCF7 [10],2 - 3
same,fold change (FC),MDA-MB-231 [11],2 - 3
same,CI,MCF7 [12],<1
same,CI,MDA-MB-231 [13],<1
same,CI,MCF7 [14],0.75
same,CI,MDA-MB-231 [15],0.68
same,CI,MCF7 [16],0.97
same,CI,MDA-MB-231 [17],0.72
same,inhibition (INH),[18],Not Active
same,Stability,[19],Stable
same,inhibition (INH),[20],Not Active
same,bioavailability,[21],15 to 20%
same,Activity,MDA-MB-231 [22],91.5%
same,Activity,MDA-MB-231 [23],93.7 - 96.2%
same,Activity,MDA-MB-231 [24],24.7 mm3
same,concentration at 16 days,[25],200 ng/mL
same,fold change (FC),Mus musculus [26],1.5
same,fold change (FC),Mus musculus [27],3
same,fold change (FC),Mus musculus [28],30
same,Activity,MDA-MB-231 [29],93.7%
